Experimental data: PMC6938543 (Vaccine, 2019)

How the values were obtained:
[1] = test system: Anti-α-PVP/MDPV polyclonal antibody; experiment: Competitive magnetic bead-based radioimmunoassay; format: binding, rat; settings: MDPV-t2 tracer; for IC50: structurally related cathinones tested at 10 μM and 100 μM only
How it was run: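 Sera came from male SD rats immunized sc with 100 μg bi-specific KLH conjugate plus 150 μL SAS. The competitive magnetic-bead RIA was specific for IgG binding and used tritium-labeled drug as tracer. Full inhibition curves with unlabeled drug gave IC50; one curve used a racemic homologous tritiated tracer. Analogues were tested only at 10 and 100 μM against 5 nM MDPV-t₂, scored as inhibition of tracer binding.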

[2] = MDPV and α-PVP serum concentrations after sc challenge dose; format: in vivo, rat; settings: SAS and vaccinated rats, LC-MS/MS
drug-specific pAb = settings: pAb from earlier separate α-PVP and MDPV vaccines; cited from earlier work
[3] = humans; cited from earlier work
male SD rats = format: in vivo, rat; settings: SAS control rats; sc
How it was run: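 Thirteen weeks after initial sc immunization (SAS alone or vaccine plus SAS), male SD rats (n=5–6/group) were habituated 60 min in litter-lined open-field chambers. They then got sc saline or drug at 0.3–5.6 mg/kg in ascending doses, 2–3 days apart, with each drug in a separate study. Video tracking ran 6 h; horizontal distance was summed per rat and reported as mean ± SD.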

[4] = Stability of α-PVP in extracted rat serum; format: physicochemical; settings: 4 °C

Row | Compound | IC50 [1] [µM] | inhibition of MDPV-t2 binding ([1]; 100 μM ligand) [%] | other results
1 | (S)-Methcathinone | > 100 |  | 
2 | NC[C@H](O)c1ccc(O)c(O)c1 [norepinephrine] |  | ≤ 50 | 
3 | CNC(C)C(=O)c1ccc2c(c1)OCO2 (stereo not shown) [Methylone] | > 100 |  | 
4 | CCCC(NC)C(=O)c1ccc2c(c1)OCO2 (stereo not shown) [Pentylone] | > 100 |  | 
5 | CCCC(C(=O)c1ccc2c(c1)OCO2)N1CCCC1 (stereo not shown) [MDPV, 3,4-Methylenedioxypyrovalerone] |  |  | serum concentration 24 h after drug administration [2]: below the lower limit of quantitation; pAb affinities constants (drug-specific pAb): micromolar range; blood concentrations associated with recreational use [3]: 10 to 50 ng/mL; blood concentrations at intoxication and overdose [3]: 50 to 300 ng/mL
6 | CNC(C)Cc1ccc2c(c1)OCO2 (racemic) [MDMA, (±)-3,4-methylenedioxymethamphetamine] |  | ≤ 50 | 
7 | CCCC(C(=O)c1ccc(C)cc1)N1CCCC1 (stereo not shown) [Pyrovalerone] |  |  | inhibition of MDPV-t2 binding ([1]; 10 μM ligand): 68%
8 | CCC(C(=O)c1ccc2c(c1)OCO2)N1CCCC1 (stereo not drawn) [3,4-Methylenedioxy-α-pyrrolidinobutiophenone] | 100 | 50 | 
9 | CCCC(NC)C(=O)c1ccccc1 (stereo not shown) [Pentedrone] | > 100 |  | 
10 | CN[C@@H](C)[C@@H](O)c1ccccc1 [pseudoephedrine] |  | ≤ 50 | 
11 | CNC(C)C(=O)c1ccc(C)cc1 (stereo not shown) [Mephedrone] | > 100 |  | 
12 | CCCC(C(=O)c1ccccc1)N1CCCC1 (stereo not drawn) [α-PVP, α-pyrrolidinovalerophenone] |  |  | serum concentration 24 h after drug administration [2]: below the lower limit of quantitation; pAb affinities constants (drug-specific pAb): micromolar range; dose of peak effect on horizontal movement (male SD rats): 1.0 mg/kg; stability in extracted serum [4]: at least 59 h
13 | NCCc1ccc(O)cc1 [tyramine] |  | ≤ 50 | 
14 | CNC[C@H](O)c1ccc(O)c(O)c1 [epinephrine] |  | ≤ 50 | 
15 | C[C@H](N)C(=O)c1ccccc1 [(S)-Cathinone] | > 100 |  | 
16 | CN[C@@H](C)Cc1ccccc1 [methamphetamine] |  | ≤ 50 | 
17 | c1ccc(C2(N3CCCCC3)CCCCC2)cc1 [phencyclidine] |  | ≤ 50 | 
18 | CC(C(=O)c1ccc2c(c1)OCO2)N1CCCC1 (stereo not drawn) [3,4-Methylenedioxy-α-pyrrolidinopropiophenone] | > 100 |  | 
19 | NCCc1c[nH]c2ccc(O)cc12 [serotonin] |  | ≤ 50 | 
20 | NCCc1ccc(O)c(O)c1 [dopamine] |  | ≤ 50 | 
21 | COC(=O)[C@H]1[C@@H](OC(=O)c2ccccc2)C[C@@H]2CC[C@H]1N2C [cocaine] |  | ≤ 50 | 
